Test results: ChEMBL document CHEMBL1287726, “Bisaryldiketene derivatives: A new class of selective ligands for c-myc G-quadruplex DNA” (Bioorg Med Chem, 2010)
Where “and” joins values, the source holds several entries; their conditions need not be identical. Equal values may be shown once. Calls of active or inactive are those of the source. The rule behind the calls is not given here.

Key:
Nucleic Acid [1] = assay: Binding affinity to single-strand Pu27 oligonucleotide assessed as formation of G-quadruplex complex after 3 mins by PCR stop assay; assay type: nucleic-acid assay
Procedure, shortened: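 PCR stop assay: Pu27 with complementary Pu27rev (10 pmol each), 0.16 mM dNTP, 2.5 U Taq polymerase and ligand in 1× PCR buffer. Cycling 94 °C 3 min, then 35 cycles of 94 °C/58 °C/72 °C, 30 s each. Double-stranded product detected by electrophoresis; IC50 is the concentration inhibiting amplification by 50%.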

Nucleic Acid [2] = assay: Binding affinity to F-c-kit1-T G-quadruplex DNA assessed as change in melting temperature at 1 uM by FRET assay (reference value: 54 degC); assay type: nucleic-acid assay
Procedure, shortened: (§1)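 FRET melting of dual FAM/TAMRA-labelled oligonucleotide (0.2 μM), pre-annealed in K+ buffer (90 °C 5 min, slow cooling, 4 °C overnight), in 10 mM Tris-HCl pH 7.4, 60 mM KCl with ligand at 1 μM. Equilibrated 25 °C 5 min, then heated 1 °C/min to 95 °C; excitation 492 nm, emission 516 nm. ΔTm = Tm(DNA+ligand) − Tm(DNA).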

Nucleic Acid [3] = assay: Binding affinity to F-c-kit2-T G-quadruplex DNA assessed as change in melting temperature at 1 uM by FRET assay (reference value: 75 degC); assay type: nucleic-acid assay; procedure, shortened: as §1
Nucleic Acid [4] = assay: Binding affinity to F10T hairpin duplex DNA assessed as change in melting temperature at 1 uM by FRET assay (reference value: 64 degC)
[5] = system: human telomeric G-quadruplex DNA F21T (human); assay: Binding affinity to F21T G-quadruplex DNA assessed as change in melting temperature at 1 uM by FRET assay (reference value: 60 degC)
[6] = system: c-myc G-quadruplex DNA F22T (human); assay: Binding affinity to human F22T G-quadruplex DNA assessed as change in melting temperature at 1 uM by FRET assay (reference value: 78 degC)
Nucleic Acid [7] = assay: Binding affinity to F22T G-quadruplex DNA assessed as decrease in melting temperature at 1 uM by FRET assay in presence of duplex DNA competitor ds26; assay type: nucleic-acid assay
Procedure, shortened: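 Competitive FRET melting: 0.2 μM F22T premixed with excess duplex ds26 (3 μM or 10 μM), ligand at 1 μM, in 10 mM Tris-HCl pH 7.4, 60 mM KCl. Heated 1 °C/min from 25 °C to 95 °C; ex 492/em 516 nm; ΔTm determined.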

Nucleic Acid [8] = assay: Selectivity ratio, K for F22T G-quadruplex DNA to K for human F21T G-quadruplex DNA; assay type: nucleic-acid assay
Nucleic Acid [9] = assay: Selectivity ratio, K for F22T G-quadruplex DNA to K for c-kit2 G-quadruplex DNA; assay type: nucleic-acid assay
Nucleic Acid [10] = assay: Binding affinity to F22T G-quadruplex DNA assessed as change in melting temperature at 1 uM by FRET assay in presence of G-quadruplex DNA competitor c-kit1; assay type: nucleic-acid assay
Procedure, shortened: (§2)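 Competitive FRET melting: 0.2 μM F22T with ligand at 1 μM, without or with 3 μM or 10 μM unlabelled G-quadruplex competitor (c-kit1, c-kit2 or HTG21), in 10 mM Tris-HCl pH 7.4, 60 mM KCl. Heated 1 °C/min from 25 °C to 95 °C; ex 492/em 516 nm; ΔTm determined.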

Nucleic Acid [11] = assay: Binding affinity to F22T G-quadruplex DNA assessed as decrease in melting temperature at 1 uM by FRET assay in presence of G-quadruplex DNA competitor HTG21; assay type: nucleic-acid assay; procedure, shortened: as §2
Nucleic Acid [12] = assay: Binding affinity to c-kit1 G-quadruplex DNA assessed as change in melting temperature by isothermal titration calorimetry; assay type: nucleic-acid assay
Procedure, shortened: (§3)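 ITC at 25 °C: preannealed G-quadruplex (5 μM) in cell, ligand (400 μM) in syringe, both in 10 mM Tris-HCl pH 7.4, 150 mM KCl, degassed. Thirty 10 μL injections at 4 min intervals. Heats of ligand dilution into buffer subtracted before fitting the integrated thermograms for K, ΔH, ΔS.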

Nucleic Acid [13] = assay: Binding affinity to c-kit2 G-quadruplex DNA assessed as change in melting temperature by isothermal titration calorimetry; assay type: nucleic-acid assay; procedure, shortened: as §3
Nucleic Acid [14] = assay: Binding affinity to Pu27 G-quadruplex DNA assessed as change in melting temperature by isothermal titration calorimetry; assay type: nucleic-acid assay; procedure, shortened: as §3
Nucleic Acid [15] = assay: Binding affinity to HTG21 G-quadruplex DNA assessed as change in melting temperature by isothermal titration calorimetry; assay type: nucleic-acid assay; procedure, shortened: as §3
Nucleic Acid [16] = assay: Selectivity ratio, K for F22T G-quadruplex DNA to K for c-kit1 G-quadruplex DNA; assay type: nucleic-acid assay
Nucleic Acid [17] = assay: Binding affinity to F22T G-quadruplex DNA assessed as change in melting temperature at 1 uM by FRET assay in presence of G-quadruplex DNA competitor c-kit2; assay type: nucleic-acid assay; procedure, shortened: as §2

IC50 (Nucleic Acid [1])	ΔTm (Nucleic Acid [2])	ΔTm (Nucleic Acid [3])	ΔTm (Nucleic Acid [4])	ΔTm [5]	ΔTm [6]	Activity (Nucleic Acid [7])	Selectivity ratio (Nucleic Acid [8])	Selectivity ratio (Nucleic Acid [9])	Activity (Nucleic Acid [10])	Activity (Nucleic Acid [11])	K (Nucleic Acid [12])	K (Nucleic Acid [13])	K (Nucleic Acid [14])	K (Nucleic Acid [15])	Selectivity ratio (Nucleic Acid [16])	Activity (Nucleic Acid [17])	Compound
12.6 µM	14 °C	6 °C	0 °C	7 °C	7 °C	inactive	–	–	–	–	–	–	–	–	–	–	C[n+]1cccc2cc(/C=C3\C[N+](C)(C)C/C(=C\c4ccc5c(ccc[n+]5C)c4)C3=O)ccc21
> 20 µM	1 °C	0 °C	0 °C	0 °C	2 °C	inactive	–	–	–	–	–	–	–	–	–	–	O=C1/C(=C/c2ccc3ncccc3c2)CC/C1=C\c1ccc2ncccc2c1
1.1 µM	17 °C	12 °C	0 °C	10 °C	9 °C	inactive	–	–	–	–	–	–	–	–	–	–	C[n+]1cccc2cc(/C=C3/CCC/C(=C/c4ccc5c(ccc[n+]5C)c4)C3=O)ccc21
0.7 µM	24 °C	17 °C	0 °C	17 °C	13 °C	inactive	–	–	–	–	–	–	–	–	–	–	C[n+]1cccc2cc(/C=C/C(=O)/C=C/c3ccc4c(ccc[n+]4C)c3)ccc21
> 20 µM	1 °C	1 °C	0 °C	4 °C	1 °C	inactive	–	–	–	–	–	–	–	–	–	–	CN1C/C(=C\c2ccc3ncccc3c2)C(=O)/C(=C/c2ccc3ncccc3c2)C1
> 20 µM	1 °C	0 °C	0 °C	0 °C	2 °C	inactive	–	–	–	–	–	–	–	–	–	–	O=C1/C(=C\c2ccc3ncccc3c2)CCC/C1=C/c1ccc2ncccc2c1
> 20 µM	10 °C	5 °C	0 °C	3 °C	2 °C	inactive	–	–	–	–	–	–	–	–	–	–	O=C(/C=C/c1ccc2ncccc2c1)/C=C/c1ccc2ncccc2c1
0.9 µM	29 °C	20 °C	1 °C	23 °C	17 °C	inactive	200	25	40%	Active	3.08 ×10⁵ /M	1.27 ×10⁵ /M	8.05 ×10⁶ /M and 4.42 ×10⁴ /M	3.61 ×10⁴ /M	25	40%	C[n+]1cccc2cc(/C=C3\CC/C(=C\c4ccc5c(ccc[n+]5C)c4)C3=O)ccc21
